Laboratory results published in ChEMBL document CHEMBL1156083, “N,N-Diethyl-4-[(3-hydroxyphenyl)(piperidin-4-yl)amino] benzamide derivatives: the development of diaryl amino piperidines as potent delta opioid receptor agonists with in vivo anti-nociceptive activity in rodent models” (Bioorg Med Chem Lett, 2009).

Key:
[1] = Bioavailability in rat; type: ADME, organism-based; conditions: in vivo
Mus musculus [2] = test: Toxicity in CD1 mouse assessed hyperactivity at above 30 umol/kg, iv after 20 mins; type: organism-based; conditions: in vivo
[3] = Half life in rat; type: ADME, organism-based; conditions: in vivo
Mus musculus [4] = test: Toxicity in CD1 mouse assessed convulsant activity at 4 to 25 umol/kg, iv after 20 mins; type: organism-based; conditions: in vivo
How it was run: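 CD1 mice were watched for convulsions during the acetic acid writhing experiment, at the intravenous doses used there (4 to 25) and 20 min after dosing.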

Rattus norvegicus [5] = test: Toxicity in Sprague-Dawley rat assessed convulsant activity at 3 to 30 umol/kg, iv after 30 mins; type: organism-based; conditions: in vivo, 0.5 h
How it was run: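 Sprague-Dawley rats were watched for convulsions during the carrageenan hyperalgesia experiment, at the intravenous doses used there (3 to 30) and 30 min after dosing.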

Rattus norvegicus [6] = test: Toxicity in Sprague-Dawley rat assessed hyperactivity at above 30 umol/kg, iv after 30 mins; type: organism-based; conditions: in vivo, 0.5 h
Rattus norvegicus [7] = test: Antihyperalgesic activity against carrageenan-induced inflammatory hyperalgesia in iv dosed Sprague-Dawley rat after 30 mins; type: functional
How it was run: (§1)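 Sprague-Dawley rats with carrageenan-induced inflammatory hyperalgesia received the compound intravenously across a dose range of 3 to 30. Antinociceptive reversal was measured 30 min after dosing.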

Rattus norvegicus [8] = test: Antihyperalgesic activity against carrageenan-induced inflammatory hyperalgesia in Sprague-Dawley rat at 30 umol/kg, iv after 30 mins; type: functional; how it was run: as §1
Mus musculus [9] = test: Antinociceptive activity against acetic acid-induced writhing response in iv dosed CD1 mouse after 20 mins; type: functional
How it was run: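 CD1 mice received the compound intravenously at doses of 4 to 25 before the acetic acid-induced abdominal constriction (writhing) test. Writhing inhibition was scored 20 min after dosing and ED₅₀ was taken from the dose-response. A separate arm was pretreated with the delta-selective antagonist naltrindole.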

## CCN(CC)C(=O)c1ccc(N(c2cccc(O)c2)C2CCN(CCc3ccccc3)CC2)cc1
[1]
  bioavailability: 25%
Mus musculus [2]
  Activity: Non-toxic
[3]
  half-life: 48 min
Mus musculus [4]
  Activity: Non-toxic
Rattus norvegicus [5]
  Activity: Non-toxic
Rattus norvegicus [6]
  Activity: Non-toxic
Rattus norvegicus [7]
  Activity: Dose-dependent effect
Rattus norvegicus [7]; Rattus norvegicus, Sprague-Dawley, iv, 0.5 h
  ED50: 17.5 µmol/kg
Rattus norvegicus [8]
  Activity: 60%

## CN1CC[C@]23c4c5ccc(O)c4O[C@H]2[C@@H](O)C=C[C@H]3[C@H]1C5 [MORPHINE]
Mus musculus [9]
  Activity: 1.5 µmol/kg
Rattus norvegicus [7]
  Activity: 3.1 µmol/kg
